{
  "source": "paper PMC6026531",
  "about": "(Molecular pharmaceutics, 2017)",
  "key": {"[1]": {"test_system": "PC3 prostate tumor xenografts", "test": "In vivo MRI of PC3 tumor-bearing mice", "set-up": "species or system mouse", "conditions": "T1-weighted 3D FLASH, 0.1 mmol/kg i.v., imaged at 10, 20 and 30 min, n = 5", "how_it_was_run": "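Male athymic nude mice carried subcutaneous PC3 xenografts (100 µL of 4×10^7 cells/mL in Matrigel) and were imaged at 5–8 mm tumor diameter on a 1.0 T scanner. Agents in saline were given i.v. at 0.1 mmol/kg Gd3+, with a gadoteridol control. Images were taken pre-contrast and every 10 min to 30 min by axial T1 spin echo (TR 500 ms, TE 8.144 ms) and coronal 3D FLASH (TR 17.362 ms, TE 6 ms, 15°). CNR was the tumor/muscle ROI signal […] normalised to noise.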"}, "[2]": {"test": "Relaxivity measurement of contrast agents", "type": "physicochemical", "conditions": "1.5 T, in water, 37 °C"}},
  "data": [
    {"smiles": "CC(O)CN1CCN(CC(=O)[O-])CCN(CC(=O)[O-])CCN(CC(=O)[O-])CC1.[Gd+3]", "note": "(stereo not drawn) [Gd(HP-DO3A), gadoteridol]", "values": [
      {"measurement": "Time of peak CNR in PC3 tumors", "setting": "[1]", "value": 10, "unit": "min"},
      {"measurement": "r1 relaxivity", "setting": "[2]", "value": 2.9, "unit": "mM⁻¹ s⁻¹"}
    ]},
    {"smiles": "O=C([O-])CN1CCN(CC(=O)[O-])CCN(CC(=O)O)CCN(CC(=O)[O-])CC1.[Gd+3]", "note": "[Gd-DOTA]", "values": [
      {"measurement": "r1 relaxivity", "setting": "[2]", "value": 2.9, "unit": "mM⁻¹ s⁻¹"}
    ]}
  ]
}
